Measurements of several laboratories.
Lines come from different studies, so protocols differ.
Target: Serine/threonine-protein kinase ULK1 (ULK1, Homo sapiens, UniProt O75385)
Residues used in one study (O75385 1-1050): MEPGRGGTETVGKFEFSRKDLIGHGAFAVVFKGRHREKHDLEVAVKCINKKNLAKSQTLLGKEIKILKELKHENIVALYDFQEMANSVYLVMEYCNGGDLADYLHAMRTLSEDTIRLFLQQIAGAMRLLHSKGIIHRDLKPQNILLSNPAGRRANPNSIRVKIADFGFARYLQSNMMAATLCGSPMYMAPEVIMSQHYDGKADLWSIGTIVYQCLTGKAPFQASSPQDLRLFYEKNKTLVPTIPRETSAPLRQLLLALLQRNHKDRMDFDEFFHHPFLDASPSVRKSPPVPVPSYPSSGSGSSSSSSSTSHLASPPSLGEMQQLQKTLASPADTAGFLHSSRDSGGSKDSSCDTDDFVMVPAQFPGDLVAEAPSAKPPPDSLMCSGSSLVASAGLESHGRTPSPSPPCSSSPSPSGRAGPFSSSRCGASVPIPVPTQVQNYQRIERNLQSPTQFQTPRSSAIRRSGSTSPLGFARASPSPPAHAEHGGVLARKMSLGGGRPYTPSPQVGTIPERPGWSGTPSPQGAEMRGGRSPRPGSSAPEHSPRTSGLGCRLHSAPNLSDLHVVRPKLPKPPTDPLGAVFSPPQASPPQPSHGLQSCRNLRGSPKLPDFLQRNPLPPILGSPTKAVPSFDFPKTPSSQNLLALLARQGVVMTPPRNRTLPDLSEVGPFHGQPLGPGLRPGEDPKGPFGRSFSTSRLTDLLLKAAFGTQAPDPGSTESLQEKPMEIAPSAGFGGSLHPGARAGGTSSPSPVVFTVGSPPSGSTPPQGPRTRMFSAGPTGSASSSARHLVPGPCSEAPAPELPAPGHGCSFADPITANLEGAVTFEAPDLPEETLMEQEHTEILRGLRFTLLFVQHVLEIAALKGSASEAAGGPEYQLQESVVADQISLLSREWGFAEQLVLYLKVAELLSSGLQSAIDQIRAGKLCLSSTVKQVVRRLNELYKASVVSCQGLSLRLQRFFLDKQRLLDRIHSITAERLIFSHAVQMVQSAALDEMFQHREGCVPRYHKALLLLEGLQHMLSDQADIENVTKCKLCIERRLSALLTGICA

| Compound | effect on | action | technique | concentration | quantity | result |
| --- | --- | --- | --- | --- | --- | --- |
| NS(=O)(=O)c1cc(NC(=O)C2(c3ccccc3Cl)CC2)ccc1Oc1cccc(Cl)c1 | cell-free assay |  | competition with immobilised ligand | 1 µM | remaining binding | 89% |
| C[S+]([O-])c1ccc(-c2nc(-c3ccncc3)c(-c3ccc(F)cc3)[nH]2)cc1 (stereo not shown) | cell-free assay |  |  | 0.5 µM | remaining signal | 89.3% |
| FC(F)(F)Oc1cccc(-c2cnc3ccc(-c4ccncc4)nn23)c1 | enzyme activity | inhibitor | radiometric | 5 µM | activity vs control | 92% |
| C[C@@H](c1cccc(C#N)c1)n1cc(Cl)cc(C(N)=O)c1=N | cell-free assay |  | competition with immobilised ligand | 1 µM | remaining binding | 72% |
| N#CCCc1ccc2c(c1)-c1[nH]c3ccc([N+](=O)[O-])cc3c1CC(=O)N2 | cell-free assay |  |  | 0.5 µM | remaining signal | 94.2% |
| O=C(NCCCNc1nc(Nc2cccc(NC(=O)N3CCCC3)c2)ncc1Br)C1CCC1 | enzyme activity | inhibitor | radiometric | 1 µM | remaining activity | 2% |
| Cc1cc(NC(=O)c2cccc3cc(-c4cccc5[nH]nc(N)c45)ccc23)ccc1F | enzyme activity | inhibitor |  | 0.1 µM | activity vs control | 95% |
| Cc1nn(CC(F)(F)F)cc1Nc1ncc(C2CC2)c(NCCCNC(=O)C2CCC2)n1 | enzyme activity | inhibitor | radiometric | 1 µM | remaining activity | 58% |
| C#Cc1cccc(Nc2ncnc3cc(OCCOC)c(OCCOC)cc23)c1 | cell-free assay |  |  | 0.5 µM | remaining signal | 113% |
| O=C(NCCCNc1nc(Nc2cccc(NC(=O)N3CCCC3)c2)ncc1I)c1cccs1 | enzyme activity | inhibitor | radiometric | 1 µM | remaining activity | 4% |
| O=C(NCc1ncc(C(F)(F)F)cc1Cl)c1ccc2c(c1)C1(CCS(=O)(=O)CC1)[C@@H](C1CC1)N2S(=O)(=O)c1ccc(F)cc1 | cell-free assay |  | competition with immobilised ligand | 1 µM | remaining binding | 80% |
| NS(=O)(=O)c1ccc(CNc2nc(Nc3cccc(NC(=O)N4CCCC4)c3)ncc2Br)cc1 | enzyme activity | inhibitor | radiometric | 1 µM | remaining activity | 66% |
| c1ccc(CNc2nc(N3CCOc4ccccc43)nc3c2CCCC3)cc1 | target engagement in cells | inhibitor | chemoproteomics | 20 mM | inhibition | -9% |
| O=C(Nc1cccc(Nc2ncc(Br)c(NCCc3cnc[nH]3)n2)c1)N1CCCC1 | enzyme activity | inhibitor | radiometric | 1 µM | remaining activity | 6% |
| Cc1nc(Cc2cccc(C(F)(F)F)c2)sc1-c1ccc(C(N)=O)nc1 | cell-free assay |  | competition with immobilised ligand | 1 µM | remaining binding | 100% |
| O=C(Nc1cnn(-c2csc(C(=O)NC3COC3)c2)c1)Nc1ccccc1Cl | enzyme activity | inhibitor |  | 5 µM | remaining activity | 134% |
| CC(=O)N1CCC(c2ccc(C(=O)NC(=N)N)cc2C(F)(F)F)CC1 | cell-free assay |  | competition with immobilised ligand | 1 µM | remaining binding | 100% |
| Cc1nn(CC(F)(F)F)cc1Nc1nccc(NCCc2cnc[nH]2)n1 | enzyme activity | inhibitor | radiometric | 1 µM | remaining activity | 88% |
| CO[C@H]1CC[C@H](CNc2ccc(S(=O)(=O)NC(=O)c3ccc(N4CCN(CC5=C(c6ccc(Cl)cc6)CC(C)(C)CC5)CC4)cc3Oc3cnc4[nH]ccc4c3)cc2[N+](=O)[O-])CC1 | cell-free assay |  | competition with immobilised ligand | 1 µM | remaining binding | 82% |
| COc1ccc(Nc2ncc(C(F)(F)F)c(NC3CC3)n2)cc1OC | thermal stability |  | DSF | 10 µM | ΔTm | 9.5 °C |
| CCc1ccccc1C(=O)Nc1n[nH]c2c(C)c(F)c(C3C(C#N)=C(C)N(C)C(C)=C3C#N)cc12 | cell-free assay |  | competition with immobilised ligand | 1 µM | remaining binding | 29% |
| Nc1ncnc2occ(-c3ccc(NC(=O)Nc4cc(C(F)(F)F)ccc4F)cc3)c12 | cell-free assay | inhibitor |  | 20 µM | remaining signal | 48% |
